NALP3 yeast inh = NALP3 inhibition in yeast | Yeast reconstituted NLRP3/ASC/caspase-1, beta-gal luminescence, 24 h | inhibition, % at 10 µM | actives 0.39% (n = 330,000);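 active = inhibition of 50% or more; inactive = inhibition below 50%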;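 note: plate controls were induced DMSO wells for no effect and uninduced yeast grown without galactose for full effect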
Calb FLC = affects C. albicans growth with fluconazole. C. albicans CaCi-2 + fluconazole, Alamar Blue growth, 48 h. growth inhibition, % (no concentration beside the values). actives 0.57% (n = 300,000). AID 1979;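 active = growth inhibition above about 58% in most replicates, limit read from the data, passing the limit was not always enough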;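 note: all wells also contain fluconazole at 8 µg/ml as a sub-toxic cotreatment; 0% = median of DMSO wells and 100% = median of geldanamycin control wells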
Beta apoptosis = beta cell apoptosis inhibition | INS-1E cytokine-induced death, ATP luminescence, 48 h; percent of positive-control rescue, neutral wells zero | protection from apoptosis, % (test concentration not listed) | actives 0.8% (n = 300,000) | AID 435005;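 active = Every replicate reaches about 75%, or at least half do and their mean reaches it too, limit read from the data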;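 note: 0% = cytokine-treated negative control wells and 100% = positive control rescue; higher means more ATP so stronger rescue from cytokine killing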
T cruzi inh = T. cruzi replication inhibition. T. cruzi beta-gal in NIH3T3, luminescence, 90 h. inhibition, % (no concentration beside the values). actives 1.4% (n = 300,000);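 active = mean inhibition across valid replicates above about 55%, limit read from the data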;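 note: signal also drops with host cell toxicity which is not excluded here; 0% = plate median of DMSO wells and 100% = zero luminescence signal; higher percent means less beta-gal luminescence so fewer parasites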
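Read-out: Parasite load inhibition, % | Test system: Mouse NIH/3T3 fibroblasts infected with β-gal-expressing T. cruzi Tulahuen C4 | Amount: 5,000 cells/well | Medium: DMEM, 2% fetal bovine serum | Signal: GalScreen β-gal luminescence, detergent lysis, 60 min | Timing: 3 h attach, ≥90 h co-culture | Also added: Tulahuen C4 trypomastigotes, 5000/well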
Mdm2-MdmX inh = human Mdm2/MdmX binding inhibition; inhibition, % at 8 µM; O15151+Q00987; actives 3% (n = 330,000); SaOS-2 split-luciferase Mdm2/MdmX complementation, luminescence; AID 485346;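 active = inhibition of at least 50% at 8 µM in the primary screen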
CSC inhib = blocks cancer stem cells; cancer stem cell-like cells viability, luminescence; inhibition, % at 7.5 µM; actives 1.1% (n = 300,000); AID 2717; in the data active = inhibition above about 75%; tested in HMLE shEcad cells
Mdm2-MdmX conf = confirmation of human Mdm2/MdmX interaction inhibitors; shares compounds with Mdm2-MdmX inh; Mdm2-MdmX binding, luminescent assay; inhibition, % at 8 µM; actives 55% (n = 10,000); AID 489028; in the data active = inhibition above about 40%
FLuc counter = inhibits full-length luciferase, flagging false Mdm2/MdmX hits | shares compounds with Mdm2-MdmX inh | AID 504607 | SaOS-2 full-length luciferase counterscreen, luminescence | actives 77% (n = 6,200) | inhibition, % at 8 µM;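 active = mean inhibition at 8 µM reaching about 37%, which flags the compound as non-specific, limit read from the data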;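 note: p53-null SaOS-2 cells with luciferase driven by a doxycycline-inducible promoter; compound on cells about two nights before reading with doxycycline added after day one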
* hit, by the source's call; ? = inconclusive; . = no result shown. Sampled rows, rich in hits. Any-hit rate of the full collection: about 5.3%.

SMILES	NALP3 yeast inh	Calb FLC	Beta apoptosis	T cruzi inh	Mdm2-MdmX inh	CSC inhib	Mdm2-MdmX conf	FLuc counter
Nn1c(SCC(=O)Nc2ccc3c(c2)OCO3)nnc1C(F)(F)F	-3.4	6.9	7.6	10.3	3.8	-23.4	.	.
N#CCC(=N)N1CCN(c2ccc(Cl)cc2)CC1	1.1	2.3	1.0	15.9	44.7	.	.	.
CC(C)(C)c1ccc(OCCCCCCN2CCNCC2)cc1	26.4	-18.5	10.9	7.2	26.3	63.9	.	.
COc1ccc(-c2cc(C(=O)Nc3cccc(S(=O)(=O)NCc4ccco4)c3)c3ccccc3n2)cc1OC	15.0	-2.3	11.0	59.9*	54.0*	.	65.8*	64.1*
Cc1cccc(C(=O)Nc2cccc(S(=O)(=O)NCc3ccco3)c2)c1	13.1	.	0.7	.	7.9	1.0	.	.
COc1ccc(OCc2cc(C(=O)NC3Cc4ccccc4C3)no2)c(Cl)c1	3.0	-0.2	4.1	-20.8	51.7*	36.7	70.5*	71.7*
CCc1ccc(/C=C/C(=O)c2cc(Br)ccc(=O)c2O)cc1	15.0	93.8*	-0.3	33.0	52.0*	9.3	39.0	40.3*
CC(=O)c1c(C)[nH]c(C(=O)OCc2nnc(-c3ccc([N+](=O)[O-])cc3)o2)c1C	3.9	.	-8.1	.	52.6*	3.1	26.4	.
CC1CCN(CC(O)CN2c3ccccc3Sc3ccccc32)CC1 (centres undefined)	22.4	-4.9	-0.2	20.1	53.9*	8.4	15.9	.
Cc1ccc2cc3c(N)c(C(=O)N4CC(=O)Nc5ccccc54)sc3nc2c1	4.6	5.3	38.6	-16.8	64.3*	-6.7	56.9*	82.5*
O=C(c1cc(COc2ccc(-n3cncn3)cc2)on1)N1CCCC1	16.5	20.8	0.0	-4.4	11.8	21.4	.	.
Cc1ccc(-n2c(C)cc(/C=N/NC(=O)CC3(C)OCCO3)c2C)c(C)c1	17.0	1.1	-8.2	-13.4	5.9	12.1	.	.
Cc1ccc(/C(N)=N/OC(=O)c2ccc3ccccc3c2)cc1	22.3	0.3	-4.9	2.0	94.4*	-6.5	37.5	117.0*
COCCNC(=O)c1oc2ccc3c(c2c1C)C(O)CC(C)(C)O3 (centres undefined)	9.3	1.5	-3.3	-9.5	0.0	-6.3	.	.
CC(C)(C)c1ccc(C(=O)O/N=C(\N)c2ccccn2)cc1	15.0	7.8	-3.8	22.3	98.2*	-5.7	97.3*	28.0
CCOc1ncccc1C(=O)OCC(=O)c1cc(C)n(Cc2ccco2)c1C	27.3	-0.5	-3.1	-5.7	-95.2	-11.1	.	.
Cc1nc(-c2cccnc2)sc1C(=O)N/N=C/c1ccccc1Cl	-0.3	-0.1	10.3	0.0	69.7*	3.5	17.7	.
CC(C)C(=O)Nc1ccc(NC(=O)c2ccc(COc3ccccc3)cc2)cc1	4.4	29.7	2.6	-9.7	72.5*	-3.8	23.4	89.8*
Cc1cc2nc(/N=C(\N)NC(=O)C(C)C)nc(C)c2cc1C	-4.8	-9.9	3.8	3.6	56.2*	24.0	38.1	84.4*
N=c1c(C(=O)NCC2CCCO2)cc2c(=O)n3ccccc3nc2n1Cc1ccccc1 (centres undefined)	17.3	-27.7	7.1	12.3	3.1	-13.3	.	.
CC(NC(=O)c1ccccc1F)c1nnc(SCc2nc3ccccc3c(=O)[nH]2)n1C (centres undefined)	1.5	-14.9	-4.7	0.0	12.9	-9.7	.	.
O=C1CCc2ccc(OCCCCN3CCN(c4cccc(Cl)c4Cl)CC3)cc2N1	14.7	105.1*	2.7	47.7	52.3*	16.7	14.1	.
Brc1ccc(N=Nc2ccc3ccccc3n2)cc1	39.2	5.4	.	-3.6	78.6*	31.2	71.7*	47.7*
N/C(=N\OCc1ccc([N+](=O)[O-])cc1)c1ccccn1	16.9	-20.9	-0.2	-2.0	75.9*	-9.9	67.3*	44.4*
O=C(Nc1cccc(-c2cn3ccccc3n2)c1)c1cccc(Cl)c1	24.3	?	58.1	13.3	74.6*	?	-7.7	.
O=[N+]([O-])c1ccc(-c2cnc(SCc3ccccc3Cl)[nH]2)cc1	17.6	39.3	11.1	18.4	-21.0	56.7	.	.
